Experimental findings from ChEMBL document CHEMBL1142096, “Reduced susceptibility of Haemophilus influenzae to the peptide deformylase inhibitor LBM415 can result from target protein overexpression due to amplified chromosomal def gene copy number” (2007) are described below.

Common to all, as to format: functional
The test system of test [1] is Haemophilus influenzae. Kind of test: Antimicrobial activity against Haemophilus influenzae CDS23 mutant overexpressing Def by broth microdilution method. Put shortly: (§1)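 MIC by CLSI broth microdilution, twofold serial dilutions in HTM broth.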
A general note: Dilution methods test growth across graded concentrations, often in twofold steps.

The subject of test [2] is Haemophilus influenzae. Kind of test: Antimicrobial activity against Haemophilus influenzae NB65044 by broth microdilution method. Put shortly: as §1
The test system of test [3] is Haemophilus influenzae. The experiment in a line: Antimicrobial activity against Haemophilus influenzae CDS01 mutant with acrB insertional inactivation by broth microdilution method. Put shortly:
as §1

The subject of test [4] is Haemophilus influenzae. The experiment in a line: Antimicrobial activity against Haemophilus influenzae CDS40 mutant with acrB insertional inactivation by broth microdilution method. Put shortly:
as §1

In brackets after ≈: the same amount, converted by molar mass.

Turning to `CCCC[C@H](CN(O)C=O)C(=O)N1CCC[C@H]1C(=O)Nc1ccc(F)c[n+]1[O-]`, the MIC against Haemophilus influenzae [1] was found to be 64 µg/mL (≈ 161 µM); with Haemophilus influenzae [2], 4 µg/mL (≈ 10.1 µM); against Haemophilus influenzae [3] it was 0.25 µg/mL (≈ 0.631 µM); in the test on Haemophilus influenzae [4], 4 µg/mL (≈ 10.1 µM).
As to `CCC[C@@H]1C[C@@H](C(=O)N[C@@H]([C@H]2O[C@H](SC)[C@H](O)[C@@H](O)[C@H]2O)[C@H](C)Cl)N(C)C1` [CLINDAMYCIN], the MIC amounted to 4 µg/mL (≈ 9.41 µM) in the test on Haemophilus influenzae [1], 8 µg/mL (≈ 18.8 µM) with Haemophilus influenzae [2], 0.5 µg/mL (≈ 1.18 µM) against Haemophilus influenzae [3] and 0.5 µg/mL (≈ 1.18 µM) against Haemophilus influenzae [4].
Turning to `CN(C)[C@@H]1C(O)=C(C(N)=O)C(=O)[C@@]2(O)C(O)=C3C(=O)c4c(O)cccc4[C@@](C)(O)[C@H]3C[C@@H]12` [TETRACYCLINE], the MIC with Haemophilus influenzae [1], against Haemophilus influenzae [2], in the test on Haemophilus influenzae [3] and with Haemophilus influenzae [4] was 0.5 µg/mL (≈ 1.13 µM) throughout.
